Source: PMC12138345 (RSC Advances, 2025)
Counter-ions that a name gives are not always drawn. Like-named read-outs stand apart in the source and are kept apart here.

Tests used:
CtPilB = target: T1, CtPilB (Chloracidobacterium thermophilum, UniProt G2LDI3); experiment: CtPilB ATPase malachite green assay; type: biochemical; conditions: for inhibition at 30 µM: read-out: % Inhib. 30 μM; for inhibition at 3 µM: read-out: % Inhib. 3 μM
T1 sequence (G2LDI3 140-614): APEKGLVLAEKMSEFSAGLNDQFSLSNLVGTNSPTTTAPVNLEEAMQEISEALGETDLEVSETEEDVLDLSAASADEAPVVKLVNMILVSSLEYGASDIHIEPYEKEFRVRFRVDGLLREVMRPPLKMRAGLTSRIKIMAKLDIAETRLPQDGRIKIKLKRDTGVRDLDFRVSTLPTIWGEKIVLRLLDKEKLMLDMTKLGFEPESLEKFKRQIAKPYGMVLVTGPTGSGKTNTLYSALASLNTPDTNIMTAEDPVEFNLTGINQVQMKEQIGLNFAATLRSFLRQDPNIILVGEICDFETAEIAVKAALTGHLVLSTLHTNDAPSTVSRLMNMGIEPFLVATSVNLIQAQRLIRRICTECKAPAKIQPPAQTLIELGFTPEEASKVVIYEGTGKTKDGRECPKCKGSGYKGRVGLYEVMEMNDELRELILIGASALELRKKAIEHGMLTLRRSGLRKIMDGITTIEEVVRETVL
In short: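 N-terminally truncated CtPilB hexamer (lacking residues 1–139, purified), 3.3 nM, with 1 mM ATP, 2% DMSO and test compound, 54 °C, 30 min. Quenched with 30% TCA; phosphate detected by malachite green/ammonium molybdate, absorbance at 620 nm, room temperature. Screen at 3 and 30 μM with benserazide as benchmark; IC50 from concentration–response fits.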

apyrase = experiment: Apyrase ATPase selectivity assay; type: biochemical; conditions: varying concentrations up to 64 μM; 1 mM ATP, 37 °C, 30 min; p-value > 0.05
In short: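 Commercial apyrase (6.7 × 10−7 U μl−1) with 1 mM ATP in 20 mM MES, 50 mM NaCl, 5 mM CaCl2, 1 mM DTT, 2% DMSO, test compound up to 64 μM, 37 °C, 30 min. Stopped with 30% TCA; released phosphate measured by malachite green assay. Biological experiments run in duplicate; concentrations compared statistically.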

| Structure (SMILES) | inhibition at 30 µM (CtPilB) [%] | inhibition at 3 µM (CtPilB) [%] | other results |
| --- | --- | --- | --- |
| N[C@H](CO)C(=O)N/N=C/c1ccccc1O [8a, (R,E)-2-Amino-3-hydroxy-N′-(2-hydroxybenzylidene)propanehydrazide hydrochloride] | 23 ± 21 | – | – |
| NNC(=O)[C@@H](N)CO [compound 4, (S)-2-Amino-3-hydroxypropanehydrazide dihydrochloride] | 27 ± 19 | – | – |
| N[C@H](CO)C(=O)NNCc1cccc(O)c1O [7d, (R)-2-Amino-N′-(2,3-dihydroxybenzyl)-3-hydroxypropanehydrazide hydrochloride] | 78.2 ± 4 | 19 ± 12 | – |
| N[C@H](CO)C(=O)NNCc1ccccc1O [7a, (R)-2-Amino-3-hydroxy-N′-(2-hydroxybenzyl)propanehydrazide hydrochloride] | 32 ± 4 | – | – |
| Cl.N[C@H](CS)C(=O)N/N=C/c1c(O)cccc1O [11c, (S,E)-2-Amino-N′-(2,6-dihydroxybenzylidene)-3-mercaptopropanehydrazide hydrochloride] | 97 ± 11 | 90 ± 1 | IC50 (CtPilB): 580 nM; Potency relative to benserazide (CtPilB; ratio of IC50 values): 6 fold; Inhibition of apyrase ATPase activity (apyrase): no significant difference |
| N[C@H](CO)C(=O)N/N=C/c1c(O)cccc1O [8g, (R,E)-2-Amino-N′-(2,6-dihydroxybenzylidene)-3-hydroxypropanehydrazide hydrochloride] | 86 ± 3 | 65 ± 5 | IC50 (CtPilB; dose–response 0.01–50 μM, benserazide as control): 1320 nM |
| N[C@H](CO)C(=O)N/N=C/c1ccc(O)c(O)c1O [8j, (R,E)-2-Amino-3-hydroxy-N′-(2,3,4-trihydroxybenzylidene)propanehydrazide hydrochloride] | 84 ± 2 | 35 ± 9 | – |
| C[C@@H](N)C(=O)N/N=C/c1c(O)cccc1O [11b, (R,E)-2-amino-N′-(2,6-dihydroxybenzylidene)propanehydrazide hydrochloride] | 87 ± 4 | 26 ± 11 | – |
| COc1cccc(O)c1/C=N/NC(=O)[C@H](N)CO [8h, (R,E)-2-Amino-3-hydroxy-N′-(2-hydroxy-6-methoxybenzylidene)propanehydrazide hydrochloride] | 67 ± 4 | – | – |
| N[C@H](CO)C(=O)N/N=C/c1ccc(O)c(O)c1 [8i, (R,E)-2-Amino-N′-(3,4-dihydroxybenzylidene)-3-hydroxypropanehydrazide hydrochloride] | 14 ± 4 | – | – |
| N[C@H](CO)C(=O)N/N=C/c1ccc(O)cc1O [8e, (R,E)-2-Amino-N′-(2,4-dihydroxybenzylidene)-3-hydroxypropanehydrazide hydrochloride] | 69 ± 10 | – | – |
| NC(CO)C(=O)NNCc1ccc(O)c(O)c1O (stereo not shown) [Benserazide, reference compound] | 80 ± 8 | 34 ± 10 | IC50 (CtPilB): 3680 nM; Inhibition of apyrase ATPase activity (apyrase): no significant difference |
| NCC(=O)N/N=C/c1c(O)cccc1O [11a, (E)-2-Amino-N′-(2,6-dihydroxybenzylidene)acetohydrazide hydrochloride] | 92 ± 5 | 55 ± 8 | – |
| N[C@H](CO)C(=O)NNCc1ccc(O)cc1O [7e, (R)-2-Amino-N′-(2,4-dihydroxybenzyl)-3-hydroxypropanehydrazide hydrochloride] | 40 ± 2 | – | – |
| N[C@H](CO)C(=O)N/N=C/c1cccc(O)c1 [8b, (R,E)-2-Amino-3-hydroxy-N′-(3-hydroxybenzylidene)propanehydrazide hydrochloride] | 18 ± 9 | – | – |
| N[C@H](CO)C(=O)NNCc1c(O)cccc1O [7g, (R)-2-Amino-N′-(2,6-dihydroxybenzyl)-3-hydroxypropanehydrazide hydrochloride] | 74 ± 5 | 32 ± 12 | – |
| N[C@H](CO)C(=O)NNCc1cc(O)ccc1O [7f, (R)-2-Amino-N′-(2,5-dihydroxybenzyl)-3-hydroxypropanehydrazide hydrochloride] | 45 ± 6 | – | – |
| Cl.N[C@H](CO)C(=O)N/N=C/c1c(O)ccc(O)c1O [8k, (R,E)-2-Amino-3-hydroxy-N′-(2,3,6-trihydroxybenzylidene)propanehydrazide hydrochloride] | 91 ± 8 | 71 ± 4 | IC50 (CtPilB): 1060 nM; Inhibition of apyrase ATPase activity (apyrase): no significant difference |
| N[C@H](CO)C(=O)N/N=C/c1cccc(O)c1O [8d, (R,E)-2-Amino-N′-(2,3-dihydroxybenzylidene)-3-hydroxypropanehydrazide hydrochloride] | 84 ± 4 | – | – |
| N[C@H](CO)C(=O)N/N=C/c1ccc(O)cc1 [8c, (R,E)-2-Amino-3-hydroxy-N′-(4-hydroxybenzylidene)propanehydrazide hydrochloride] | 2 ± 3 | – | – |
| COc1ccc(/C=N/NC(=O)[C@H](N)CO)c(OC)c1OC.Cl [8l, (R,E)-2-Amino-3-hydroxy-N′-(2,3,4-trimethoxybenzylidene)propanehydrazide hydrochloride] | – | – | Activity against PilB (in words) (CtPilB; screen at 3 and 30 μM): essentially had no activity |
| N[C@H](CO)C(=O)N/N=C/c1cc(O)ccc1O (mixture of isomers) [8f, (R,E)-2-Amino-N′-(2,5-dihydroxybenzylidene)-3-hydroxypropanehydrazide hydrochloride] | 80 ± 16 | 40 ± 26 | – |
